Assay results as given in ChEMBL document CHEMBL1154219, “New Ras CAAX mimetics: design, synthesis, antiproliferative activity, and RAS prenylation inhibition” (Bioorg Med Chem Lett, 2009).
The source made the active and inactive calls. No cut-off for these calls is given here.

Assays:
[1] = Antiproliferative activity against HSMC after 72 hrs; type: functional; conditions: Homo sapiens
Summary of the method: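 Human aortic SMCs seeded at 8 × 10⁴ cells per 35 mm dish in DMEM with 10% FCS. After 24 h, switched to 0.4% FCS for 72 h to arrest growth. Then refed with 10% FCS with or without compound (DMSO, final ≤0.5%) for 72 h at 37 °C. Cells trypsinized and counted by Coulter counter. IC50 obtained by linear regression of log concentration versus logit.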

[2] = Inhibition of Ras protein protein prenylation in HSMC assessed as unprenylated Ras accumulation after 72 hrs by Western blot analysis; design: species or system Homo sapiens
Summary of the method: (§1)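 Human aortic SMCs seeded at 4 × 10⁵ cells per 60 mm dish. Growth-arrested in 0.4% FCS for 72 h, then exposed to compound in 10% FCS for 72 h at 37 °C (DMSO ≤0.5%). Cells lysed on ice in Tris pH 7.5/NaCl/NP-40 buffer with protease inhibitors; lysates cleared, protein measured by BCA. SDS-PAGE under reducing conditions, anti-Ras immunoblot, ECL detection. Unprenylated Ras seen as the slower-migrating band.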

Homo sapiens [3] = species: Homo sapiens; assay: Inhibition of Ras protein protein prenylation in HSMC assessed as unprenylated Ras accumulation at 50 uM after 72 hrs by Western blot analysis; summary of the method: as §1
Homo sapiens [4] = species: Homo sapiens; assay: Inhibition of Ras protein protein prenylation in HSMC assessed as unprenylated Ras accumulation at 25 uM after 72 hrs by Western blot analysis; summary of the method: as §1
Homo sapiens [5] = species: Homo sapiens; assay: Inhibition of Ras protein protein prenylation in HSMC assessed as unprenylated Ras accumulation at 10 uM after 72 hrs by Western blot analysis; summary of the method: as §1
Homo sapiens [6] = species: Homo sapiens; assay: Inhibition of Ras protein protein prenylation in HSMC assessed as unprenylated Ras accumulation at 75 uM after 72 hrs by Western blot analysis; summary of the method: as §1

| inhibition (Homo sapiens [3]) | SMILES | IC50 [1] [µM] | other results |
| --- | --- | --- | --- |
| – | COC(=O)CNC(=O)c1ccc(C(=O)NC[C@@H]2COc3ccccc3O2)cc1-c1ccccc1C | 89 | – |
| – | COC(=O)[C@H](CCSC)NC(=O)c1ccc(C(=O)NC[C@H]2COc3ccccc3O2)cc1-c1ccccc1C | 87 | – |
| – | COC(=O)[C@H](CCSC)NC(=O)c1ccc(OC[C@@H]2COc3ccccc3O2)cc1-c1ccccc1OC | 204 | – |
| – | COC(=O)[C@H](CCSC)NC(=O)c1ccc(OC[C@H]2COc3ccccc3O2)cc1-c1ccccc1C | 6.6 | IC50 [2]: 2.8 µM |
| – | COC(=O)CNC(=O)c1ccc(C(=O)NC[C@@H]2COc3ccccc3O2)cc1-c1ccccc1OC | 76 | – |
| – | COC(=O)CNC(=O)c1ccc(C(=O)NC[C@H]2COc3ccccc3O2)cc1-c1ccccc1C | 113 | – |
| – | COC(=O)[C@H](CC(C)C)NC(=O)c1ccc(C(=O)NC[C@@H]2COc3ccccc3O2)cc1-c1ccccc1C | 88 | – |
| inactive | COC(=O)[C@H](CC(C)C)NC(=O)c1ccc(OC[C@@H]2COc3ccccc3O2)cc1-c1ccccc1C | 5.2 | inhibition (Homo sapiens [4]): inactive |
| – | COC(=O)[C@H](CCSC)NC(=O)c1ccc(C(=O)NC[C@@H]2COc3ccccc3O2)cc1-c1ccccc1C | 533 | – |
| – | COC(=O)[C@H](CCSC)NC(=O)c1ccc(OC[C@@H]2COc3ccccc3O2)cc1-c1ccccc1C | 193 | – |
| inactive | COC(=O)[C@H](CC(C)C)NC(=O)c1ccc(OC[C@@H]2COc3ccccc3O2)cc1-c1ccccc1OC | 17 | inhibition (Homo sapiens [5]): inactive |
| inactive | COC(=O)[C@H](CC(C)C)NC(=O)c1ccc(OC[C@H]2COc3ccccc3O2)cc1-c1ccccc1OC | 32 | inhibition (Homo sapiens [4]): inactive |
| – | COC(=O)[C@H](CCSC)NC(=O)c1ccc(OC[C@H]2COc3ccccc3O2)cc1-c1ccccc1OC | 230 | – |
| inactive | COC(=O)CNC(=O)c1ccc(OC[C@@H]2COc3ccccc3O2)cc1-c1ccccc1C | 0.7 | inhibition (Homo sapiens [4]): inactive |
| – | COC(=O)CNC(=O)c1ccc(C(=O)NC[C@H]2COc3ccccc3O2)cc1-c1ccccc1OC | 122 | – |
| – | COC(=O)[C@H](CCSC)NC(=O)c1ccc(C(=O)NC[C@@H]2COc3ccccc3O2)cc1-c1ccccc1OC | 647 | – |
| – | COC(=O)[C@H](CC(C)C)NC(=O)c1ccc(C(=O)NC[C@H]2COc3ccccc3O2)cc1-c1ccccc1OC | 185 | – |
| – | COC(=O)[C@H](CC(C)C)NC(=O)c1ccc(C(=O)NC[C@H]2COc3ccccc3O2)cc1-c1ccccc1C | 103 | – |
| – | COC(=O)[C@H](CC(C)C)NC(=O)c1ccc(C(=O)NC[C@@H]2COc3ccccc3O2)cc1-c1ccccc1OC | 469 | – |
| – | COC(=O)[C@H](CCSC)NC(=O)c1ccc(C(=O)NC[C@H]2COc3ccccc3O2)cc1-c1ccccc1OC | 252 | – |
| 35% | COC(=O)CNC(=O)c1ccc(OC[C@H]2COc3ccccc3O2)cc1-c1ccccc1C | 27 | – |
| inactive | COC(=O)CNC(=O)c1ccc(OC[C@H]2COc3ccccc3O2)cc1-c1ccccc1OC | 71 | inhibition (Homo sapiens [6]): inactive |
| inactive | COC(=O)[C@H](CC(C)C)NC(=O)c1ccc(OC[C@H]2COc3ccccc3O2)cc1-c1ccccc1C | 3 | inhibition (Homo sapiens [5]): inactive |
| inactive | COC(=O)CNC(=O)c1ccc(OC[C@@H]2COc3ccccc3O2)cc1-c1ccccc1OC | 35 | inhibition (Homo sapiens [6]): inactive |
